One data set has as its target Cannabinoid receptor 2 (Homo sapiens, UniProt P34972). Nature of the data set: Displacement of [3H]CP55940 from CB2 receptor expressed in CHO-K1 cells. Type of data set: cell-based. (In general: In a radioligand displacement assay an active substance lowers the binding of a labelled ligand.)
In data set [1] the test system is Plasma. Nature of the data set: Metabolic stability in human plasma assessed as compound remaining at 10 uM preincubated for 5 mins measured after 60 mins. Type of data set: ADME, cell-free. The note with it: 1 h. A digest of the protocol:
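Human plasma, 1 ml per sample at 37°C, 5 min pre-incubation, then compound at 10 μM final, sampled at 0, 30 and 60 min. Reactions stopped with acetonitrile; LC-MS/MS (MRM) quantitation with standards in blank matrix; % parent remaining at 60 min.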

For data set [2], the target named is T1, Cannabinoid receptor 1 (Homo sapiens, UniProt P21554). Nature of the data set: biochemical. Type of data set: cell-based, CHO-K1.
The test system of a further data set is MDCK. In words: Permeability from apical to basal side of MDCK cells expressing human mdr1 gene. The note with it: dog. Type of data set: ADME, cell-based, Canis lupus familiaris. In a few lines: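 MDCK-mdr1 cells grown 4 days to confluence on Transwell-type filters in DMEM/F12 with 10% FBS and antibiotics. Compound added apically at 3.16 μM in HBSS with 25 mM D-glucose, HEPES-buffered to pH 7.4; 1 hr at 37°C. Apical and basal samples collected and analysed by LC-MS/MS (MRM).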

A short description of data set [3]: Metabolic stability in human hepatic S9 fraction assessed as compound remaining at 10 uM after 120 mins. Type of data set: ADME, Liver. As to conditions: s9, 2 h. A digest of the protocol: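 Human hepatic S9 (1 mg/ml) with 10 μM final compound in 50 mM potassium phosphate pH 7.4, 3 mM MgCl2, NADPH regenerating system (NADP 1 mM, glucose-6-phosphate 5 mM, G6PDH 1 unit/ml). Triplicates sampled at 0, 15, 30, 60, 120 min; stopped with 3 volumes acetonitrile; LC-MS/MS (MRM) against matrix standard curves; % parent remaining at 120 min.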

Another data set is filed under the species Homo sapiens. Nature of the data set: Selectivity ratio of Ki for CB2 receptor to Ki for human CB1 receptor.
Data set [4] addresses T1, Cannabinoid receptor 1. As to conditions: CHO-K1.
In data set [5] the target is T1, Cannabinoid receptor 1. Nature of the data set: biochemical.
A short description of data set [6]: (§1) Plasma concentration in Sprague-Dawley rat at 10 mg/kg, po after 30 mins. The note with it: Sprague-Dawley, plasma. More on the design: dose 10 mg/kg, route oral. Type of data set: ADME, organism-based. A digest of the protocol:
(§2)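 Orally dosed male Sprague Dawley rats (7–8 weeks; 10 mg/kg in corn oil) sampled by tail vein at 30 minutes. Plasma acetonitrile-precipitated with reserpine internal standard; supernatant injected undiluted for LC-MS/MS, with standards in blank plasma.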

A short description of data set [7]: Plasma concentration in Sprague-Dawley rat at 10 mg/kg, po after 60 mins. More on the design: dose 10 mg/kg, route oral. Type of data set: ADME, organism-based. A digest of the protocol: (§3)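 Male Sprague Dawley rats, 7–8 weeks old, dosed 10 mg/kg orally (corn oil) or ip (1:1:18 ethanol:cremophor:saline). Plasma collected 1 hour post-dose, acetonitrile-precipitated with reserpine internal standard, supernatant diluted in 50:50 methanol:water, quantified by LC-MS/MS against standards in blank plasma.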

The test system of a further data set is Brain. Nature of the data set: (§4) Drug uptake in Sprague-Dawley rat brain at 10 mg/kg, po after 60 mins. It counts as ADME, organism-based. More on the design: dose 10 mg/kg, route oral. The note with it: in vivo, 1 h, BLD = below limit of detection. A digest of the protocol: (§5)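 Male Sprague Dawley rats, 7–8 weeks old, given 10 mg/kg orally (corn oil) or ip (1:1:18 ethanol:cremophor:saline). Brain taken 1 hour post-dose; left lobe homogenized in 50:50 ethanol:water, protein-precipitated with acetonitrile plus reserpine internal standard, analysed by LC-MS/MS against standards in blank brain homogenate.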

Data set [8] in a line: Drug uptake in Sprague-Dawley rat brain at 10 mg/kg, ip after 60 mins. Type of data set: ADME, organism-based. More on the design: dose 10 mg/kg, route intraperitoneal. As to conditions: read-out: Drug uptake. In a few lines: as §5
The nature of data set [9]: Plasma concentration in Sprague-Dawley rat at 10 mg/kg, ip after 60 mins. More on the design: dose 10 mg/kg, route intraperitoneal. It counts as ADME, organism-based. A digest of the protocol:
as §3

The subject of data set [10] is Nucleic Acid. Nature of the data set: Ratio of drug level in brain to plasma in Sprague-Dawley rat at 10 mg/kg, ip after 60 mins. Type of data set: ADME, organism-based. More on the design: dose 10 mg/kg, route intraperitoneal. As to conditions: 1 h. A digest of the protocol: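 Male Sprague Dawley rats, 7–8 weeks, given 10 mg/kg ip in 1:1:18 ethanol:cremophor:saline; plasma and brain taken at 1 h. Plasma and left-lobe brain homogenate (50:50 ethanol:water) protein-precipitated with acetonitrile, reserpine internal standard; LC-MS/MS MRM vs standards in blank matrices; brain:plasma concentration ratio.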

For data set [11], the system named is Plasma. The description is as §1. It counts as ADME, organism-based. More on the design: dose 10 mg/kg, route oral. The note with it: in vivo, 0.5 h, BLD = below limit of detection. A digest of the protocol:
as §2

The nature of data set [12]: as §4. Type of data set: ADME, organism-based. More on the design: dose 10 mg/kg, route oral. As to conditions: Sprague-Dawley, brain, read-out: Drug uptake. In a few lines: as §5
Data set [13] relates to Nucleic Acid. In words: Ratio of drug level in brain to plasma in Sprague-Dawley rat at 10 mg/kg, po after 60 mins. Type of data set: ADME, organism-based. More on the design: dose 10 mg/kg, route oral. The note with it: 1 h. In a few lines:
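Male Sprague Dawley rats, 7–8 weeks, dosed orally at 10 mg/kg in corn oil; plasma and brain collected 1 h post-dose (tail-vein blood also at 30 min). Acetonitrile precipitation with reserpine internal standard, brain left lobe homogenized in 50:50 ethanol:water; LC-MS/MS MRM with blank-matrix standards; brain:plasma concentration ratio.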

By pKi is commonly meant the negative decadic logarithm of the Ki, by convention in mol/L.

pKi: −log10 of the molar value.
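For Ke in this document: antagonism measured as blockade of CP55940-evoked intracellular Ca2+ rise, read fluorometrically, in cells additionally carrying Galphaq16.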

Cannabinoid receptor 2, sequence (P34972 whole entry): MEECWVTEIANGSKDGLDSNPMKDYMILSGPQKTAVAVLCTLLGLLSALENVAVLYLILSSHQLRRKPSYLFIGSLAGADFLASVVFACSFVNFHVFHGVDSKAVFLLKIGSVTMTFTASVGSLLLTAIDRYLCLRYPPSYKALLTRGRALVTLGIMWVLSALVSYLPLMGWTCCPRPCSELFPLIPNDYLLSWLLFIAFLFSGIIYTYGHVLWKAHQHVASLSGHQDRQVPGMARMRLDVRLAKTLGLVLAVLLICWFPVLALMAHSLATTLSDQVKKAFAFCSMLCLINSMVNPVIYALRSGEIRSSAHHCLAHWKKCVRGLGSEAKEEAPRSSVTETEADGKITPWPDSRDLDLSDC
T1 sequence (P21554 whole entry): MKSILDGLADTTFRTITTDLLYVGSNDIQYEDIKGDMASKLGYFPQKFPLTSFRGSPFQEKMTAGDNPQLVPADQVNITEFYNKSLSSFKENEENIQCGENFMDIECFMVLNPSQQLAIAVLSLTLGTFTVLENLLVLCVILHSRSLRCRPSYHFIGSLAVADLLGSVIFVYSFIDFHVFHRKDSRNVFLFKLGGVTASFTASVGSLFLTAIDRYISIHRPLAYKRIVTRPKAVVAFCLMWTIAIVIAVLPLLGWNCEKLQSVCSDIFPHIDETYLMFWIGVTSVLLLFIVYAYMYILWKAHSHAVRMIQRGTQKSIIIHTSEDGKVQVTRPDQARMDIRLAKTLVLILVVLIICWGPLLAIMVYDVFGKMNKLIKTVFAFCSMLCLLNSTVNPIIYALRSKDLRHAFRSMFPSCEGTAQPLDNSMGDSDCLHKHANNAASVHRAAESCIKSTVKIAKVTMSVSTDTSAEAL

`Cc1c(C(=O)N2CCC(NC(=O)NCc3ccccc3)(c3ccccc3)CC2)nn(-c2ccc(Cl)cc2Cl)c1-c1ccc(Cl)cc1`: the pKi on Cannabinoid receptor 2 was 4.77; at Cannabinoid receptor 1 [2], 7.37. In addition, the Stability in the data set on Plasma [1] came to 82%; in [3] it was 18%. For the same compound, the permeability with MDCK is recorded as below 1%. In addition, the Ratio Ki in the data set filed under Homo sapiens worked out at 398. This compound also returned a Ke on Cannabinoid receptor 1 [4] of 2.1 nM.
As for `Cc1c(C(=O)NCC2CCC(CNS(N)(=O)=O)CC2)nn(-c2ccc(Cl)cc2Cl)c1-c1ccc(Cl)cc1` (stereo not given), the Stability in the data set with Plasma [1] is reported as above 90%; in data set [3], 62%.
On the same counts, the results for `Cc1c(C(=O)NN2CCCCC2)nn(-c2ccc(Cl)cc2Cl)c1-c1ccc(Cl)cc1` [RIMONABANT] are above 90% and 47%.
As to `Cc1c(C(=O)N2CCC(C(N)=O)(c3ccccc3)CC2)nn(-c2ccc(Cl)cc2Cl)c1-c1ccc(Cl)cc1`, on Cannabinoid receptor 1 [5], the pKi is 9.40. Also, in the data set on MDCK, the permeability came to 8%. Further, in the data set listed under Homo sapiens, the Ratio Ki was found to be 1600. The same compound showed a Ke on Cannabinoid receptor 1 [4] of 0.4 nM.
`Cc1c(C(=O)N2CCC(NC(=O)OC(C)(C)C)(c3ccccc3)CC2)nn(-c2ccc(Cl)cc2Cl)c1-c1ccc(Cl)cc1`: the figures for the Stability (with Plasma [1]; in data set [3]) were above 90% and 88%, respectively. For the same compound, the permeability in the data set with MDCK is on record as below 1%. The Ratio Ki in the data set listed under Homo sapiens was found to be 49.9. This compound also displayed a Ke on Cannabinoid receptor 1 [4] of 20.2 nM.
The compound `Cc1c(C(=O)N2CCC(NC(=O)NC(C)(C)C)(c3ccccc3)CC2)nn(-c2ccc(Cl)cc2Cl)c1-c1ccc(Cl)cc1` gave a pKi on Cannabinoid receptor 2 of 4.70. The compound further had a concentration at 0.5 h in data set [6] of 3.72 ng/mL. In addition, the figures for the Stability (with Plasma [1]; in data set [3]) were above 90% and 88%, respectively. This compound had a permeability in the data set on MDCK below 1%. Moreover, the concentration at 1 h in [7] came out at 10.3 ng/mL; in [8], 12.4 ng/mL; in data set [9], 386 ng/mL. For the same compound, the Drug uptake entry in the data set with Brain is recorded as “BLD”. The Ratio Ki in the data set listed under Homo sapiens came out at 425. At Cannabinoid receptor 1 [4], this compound had a Ke of 2.4 nM. The BPR in the data set on Nucleic Acid [10] amounted to 0.032.
With `Cc1c(C(=O)NCC2CCC(CNS(C)(=O)=O)CC2)nn(-c2ccc(Cl)cc2Cl)c1-c1ccc(Cl)cc1` (stereo not given), the Stability in the data set with Plasma [1] is listed as above 90%; in data set [3] it was 37%.
As to `Cc1c(C(=O)NC2CCN(C(=O)OC(C)(C)C)CC2)nn(-c2ccc(Cl)cc2Cl)c1-c1ccc(Cl)cc1`, the pKi at Cannabinoid receptor 2 is 5.60; on Cannabinoid receptor 1 [2], 8.54. Also, in the data set with Plasma [11], the Cp entry was “BLD”. The Stability (with Plasma [1]; in [3]) was above 90% each time. The permeability with MDCK is recorded as below 1%. Further, the concentration at 1 h in data set [7] came to 13.2 ng/mL; in [8] it was 4.2 ng/mL; in data set [9], 197 ng/mL. In the data set on Brain, the Drug uptake entry is “BLD”. For the same compound, in the data set listed under Homo sapiens, the Ratio Ki came to 878. The Ke at Cannabinoid receptor 1 [4] is 4.7 nM. In the data set on Nucleic Acid [10], the BPR is recorded as 0.0214.
Take `Cc1c(C(=O)NC2CCN(C(=O)NC(C)(C)C)CC2)nn(-c2ccc(Cl)cc2Cl)c1-c1ccc(Cl)cc1`: the results for the negative logarithm of the Ki (pKi) on Cannabinoid receptor 2 and on Cannabinoid receptor 1 [2] were 5.48 and 7.83, respectively. For the same compound, in [6], the concentration at 0.5 h was 5.08 ng/mL. For the same compound, the Stability with Plasma [1] worked out at 71%. The permeability in the data set on MDCK is listed as below 1%. Further, the concentration at 1 h in data set [7] was determined as 28 ng/mL; in [12] it was 4.46 ng/mL; in data set [8], 25.5 ng/mL; in [9], 67.4 ng/mL. Moreover, the Ratio Ki in the data set listed under Homo sapiens amounted to 228. For the same compound, the Ke on Cannabinoid receptor 1 [4] worked out at 78 nM. Besides, the figures for the BPR in the data set on Nucleic Acid [10] and in the data set with Nucleic Acid [13] were 0.379 and 0.16, respectively.
Take `CCOC(=O)N1CCC[C@H](NC(=O)c2nn(-c3ccc(Cl)cc3Cl)c(-c3ccc(Cl)cc3)c2C)C1`: the pKi was 5.27 on Cannabinoid receptor 2 and 7.18 at Cannabinoid receptor 1 [2]. For the same compound, the permeability in the data set with MDCK is listed as below 1%. In addition, in the data set listed under Homo sapiens, the Ratio Ki amounted to 83. Also, the Ke at Cannabinoid receptor 1 [4] was 75 nM.
In the case of `Cc1c(C(=O)N[C@H]2CCCN(S(C)(=O)=O)C2)nn(-c2ccc(Cl)cc2Cl)c1-c1ccc(Cl)cc1`, the pKi on Cannabinoid receptor 2 was 4.96; at Cannabinoid receptor 1 [2], 7.11. The compound further registered a permeability in the data set on MDCK below 1%. Besides, the Ratio Ki in the data set filed under Homo sapiens turned out to be 140. The compound further displayed a Ke on Cannabinoid receptor 1 [4] of 62 nM.
